Bioassay records: PubChem, several laboratories
This is a sample that favours compounds with a hit; in the whole collection about 1.4% have one here.
PG9 Ab binder: binders of HIV-1 gp120 antibody PG9, primary screen, biochemical, TR-FRET. HIV-1 gp120 / PG9 antibody interaction. TR-FRET gp120-PG9 antibody binding. inhibition, % at 6.7 µM. 360,000 tested, 0.43% active; in the data active = inhibition above about 8.5%
NR2E3 ag-1: NR2E3 agonists in two-hybrid cells, primary screen, cell-based, luminescence, CHO-S, Gal4-NCOR/VP16-NR2E3; Photoreceptor-specific nuclear receptor (Homo sapiens), Q9Y5X4; luciferase; inhibition of corepressor binding, % at 3.98 µM; 360,000 tested, 0.35% active; AID 602229, 2012;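 active = inhibition above the mean of all tested compounds plus 3 SD, cut at about 70% in these data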;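 also: 0% = DMSO with NR2E3 transfected cells and 100% = cells lacking NR2E3 construct; higher means lower luciferase signal from less NR2E3 corepressor binding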
Rev-erbA mod: modulators of Rev-erb alpha DNA binding, primary screen, biochemical, FITC-DNA, fluorescence polarization, uHTS. Rev-erbα–FITC-DNA binding, 90 min. activity, % at 10 µM. 370,000 tested, 0.79% active;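 active = activity above about 14%, limit read from the data; passing the limit was not always enough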;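 also: 0% = DMSO wells with 35 nM protein and 100% = DMSO wells with 750 nM protein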
Target sequence (P20393 whole entry, looked up): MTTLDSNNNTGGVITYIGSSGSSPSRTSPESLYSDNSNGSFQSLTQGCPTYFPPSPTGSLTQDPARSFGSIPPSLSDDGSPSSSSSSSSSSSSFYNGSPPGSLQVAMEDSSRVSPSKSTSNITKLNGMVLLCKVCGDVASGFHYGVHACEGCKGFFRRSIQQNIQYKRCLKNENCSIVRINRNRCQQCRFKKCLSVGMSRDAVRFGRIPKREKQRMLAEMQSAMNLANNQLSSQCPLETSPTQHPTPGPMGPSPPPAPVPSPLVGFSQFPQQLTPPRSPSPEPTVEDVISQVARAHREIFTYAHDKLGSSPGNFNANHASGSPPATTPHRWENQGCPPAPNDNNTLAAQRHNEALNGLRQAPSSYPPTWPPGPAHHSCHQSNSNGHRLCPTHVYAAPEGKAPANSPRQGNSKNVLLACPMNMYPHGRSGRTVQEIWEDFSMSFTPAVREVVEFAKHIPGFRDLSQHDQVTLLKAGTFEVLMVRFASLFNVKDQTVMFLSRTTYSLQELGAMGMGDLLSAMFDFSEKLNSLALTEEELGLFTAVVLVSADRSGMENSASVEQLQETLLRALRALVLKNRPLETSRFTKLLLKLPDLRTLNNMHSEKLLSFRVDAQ
NR2E3 ag-2: inhibitors of NR2E3-RetCOR corepressor binding, primary screen, NR2E3 agonist project, biochemical, TR-FRET, GST-NR2E3, biotin-RetCOR | Photoreceptor-specific nuclear receptor (Homo sapiens), Q9Y5X4 | 1536-well | inhibition of corepressor binding, % at 4.78 µM | 320,000 tested, 0.12% active;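 active = percent inhibition above the cutoff of mean plus 3 SD of all tested compounds, set per screening campaign, cut at about 20% in these data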;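 also: 0% = DMSO wells and 100% = biotin wells as full block of FRET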
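Assay system: NR2E3–RetCOR corepressor complex. Quantity: 1.35 nM GST-NR2E3. Buffer or medium: pH 7.5 Tris-based buffer. Reagent: biotinylated RetCOR corepressor at 7 nM final. Schedule: 5 h at 4 °C. Detection: TR-FRET, emission read at 617 and 671 nm. Replicates: one well per compound, singlicate testing.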
NR2E3 ag conf: NR2E3 agonist confirmation in cells, cell-based, luminescence, CHO-S two-hybrid. inhibition, % at 3.98 µM. CHO-S mammalian two-hybrid NR2E3-NCOR, luciferase luminescence. shares compounds with NR2E3 ag-1. 2,300 tested, 51% active;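 active = average inhibition above a cutoff equal to the mean inhibition of all tested compounds plus one SD, cut at about 70% in these data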;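 also: 0% = DMSO in NR2E3 cells and 100% = DMSO in cells lacking NR2E3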
VP16 counter: GAL4-VP16 reporter modulators, confirmation, counter-screen for NR2E3 agonist project, cell-based, luminescence, CHO-S, high throughput. shares compounds with NR2E3 ag-1. 2,300 tested, 29% active. CHO-S GAL4-VP16 luciferase reporter. inhibition, % at 3.98 µM;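 active = mean inhibition above a cutoff equal to the average over all tested compounds plus one standard deviation, cut at about 70% in these data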;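 also: luciferase from a UAS reporter driven by GAL4-VP16 transactivation; 0% = DMSO with VP16-transfected cells and 100% = DMSO with cells lacking VP16; higher means less reporter light so more repression of VP16 activity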
Active calls of the source: *.

Results for COc1cc(OC)nc(-n2ncc(Br)c(Br)c2=O)n1 ?
PG9 Ab binder: 0; NR2E3 ag-1: 74*; Rev-erbA mod: 0; NR2E3 ag-2: -2; NR2E3 ag conf: 97*; VP16 counter: 36

Results for CSC1SCC2C(=O)N(C)C(C(C)C)C(=O)OCC(NC(=O)c3cnc4ccccc4n3)C(=O)NC(C)C(=O)N(C)C1C(=O)N(C)C(C(C)C)C(=O)OCC(NC(=O)c1cnc3ccccc3n1)C(=O)NC(C)C(=O)N2C (stereo unspecified) ?
PG9 Ab binder: 0; NR2E3 ag-1: 103*; Rev-erbA mod: 2; NR2E3 ag conf: 98*; VP16 counter: 95*

Results for COc1ccc(CNC(=O)c2sccc2-c2ccccc2)cc1OC ?
PG9 Ab binder: 0; NR2E3 ag-1: 58; Rev-erbA mod: 0; NR2E3 ag-2: 0; NR2E3 ag conf: 28; VP16 counter: 30

How did CC(O)(c1ccc(F)c(F)c1)c1nc(-c2cc3ccccc3o2)cs1 (stereo unspecified) do in these assays?
PG9 Ab binder: -2; NR2E3 ag-1: 58; Rev-erbA mod: 12; NR2E3 ag conf: 61; VP16 counter: 48

Results for C[C@H](CCC(=O)O)[C@H]1CCC2C3C(CC[C@@]21C)[C@@]1(C)CC[C@@H](O)C[C@H]1C[C@H]3O (stereo partly specified) ?
Rev-erbA mod: -2

How did Cc1cc(NC(=O)COC(=O)c2oc3c(ccc4ccccc43)c2C)no1 do in these assays?
PG9 Ab binder: 5; NR2E3 ag-1: 27; Rev-erbA mod: -5; NR2E3 ag-2: -2

How did Cn1nc(N)c2c(-c3ccc(Cl)cc3)c(C#N)c(N)nc21 do in these assays?
PG9 Ab binder: 0; NR2E3 ag-1: 4; Rev-erbA mod: 3; NR2E3 ag-2: 2

Results for CC(O)CC(=O)OC[C@]12CC[C@H]3[C@@](C)(CC[C@H]4C(C)(C)CCC[C@]34C)[C@@H]1CC(C1=CC(=O)OC1O)O2 (stereo partly specified) ?
PG9 Ab binder: 0; NR2E3 ag-1: 67; Rev-erbA mod: -2; NR2E3 ag conf: 66; VP16 counter: 24

What do the screens show for `O=Nc1ccc(O)c2ncccc12`?
PG9 Ab binder: -4; NR2E3 ag-1: 55; Rev-erbA mod: -3; NR2E3 ag-2: -5; NR2E3 ag conf: 58; VP16 counter: 21

What do the screens show for `O=c1[nH]cnc2c1nnn2C1OC(CO)C(O)C1O` (stereo unspecified)?
PG9 Ab binder: -1; NR2E3 ag-1: 49; Rev-erbA mod: 11; NR2E3 ag conf: -40; VP16 counter: 26

What do the screens show for `COc1ccc(CCNC(=O)c2c(N)[nH]c(C(=O)c3ccccc3)c2-c2ccc(N(C)C)cc2)cc1`?
Rev-erbA mod: -2

Results for CCCCOc1ncnc2c1[nH]c1ccccc12 ?
PG9 Ab binder: -1; NR2E3 ag-1: 79*; Rev-erbA mod: 0; NR2E3 ag-2: -1; NR2E3 ag conf: 92*; VP16 counter: 64

What do the screens show for `COc1cc(/C=C2\COC/C(=C\c3cc(OC)c(OC)c(OC)c3)C2=O)cc(OC)c1OC`?
PG9 Ab binder: -2; NR2E3 ag-1: 86*; Rev-erbA mod: -8; NR2E3 ag conf: 100*; VP16 counter: 82*

How did Clc1cc2cccnc2c2ncccc12 do in these assays?
PG9 Ab binder: 0; NR2E3 ag-1: 83*; Rev-erbA mod: 4; NR2E3 ag-2: 1; NR2E3 ag conf: 95*; VP16 counter: 12

Results for Cc1cccc(NC2=C/C(=N/S(=O)(=O)c3cccs3)c3ccccc3C2=O)c1 ?
PG9 Ab binder: -2; NR2E3 ag-1: -6; Rev-erbA mod: -3; NR2E3 ag-2: 0

Results for Cc1c(C(=O)Nc2ccccc2F)sc2nc3n(c(=O)c12)CCC3 ?
PG9 Ab binder: -2; NR2E3 ag-1: -84; Rev-erbA mod: -2; NR2E3 ag-2: 4

What do the screens show for `CCOC(=O)O[C@H](C)OC(=O)C1N2C(=O)[C@H](NC(=O)C(N)c3ccccc3)C2SC1(C)C` (stereo partly specified)?
Rev-erbA mod: -2

Results for O=C(CN1C(=O)C(c2ccc(F)cc2)=NC12CCCC2)Nc1ccc(F)cc1 ?
PG9 Ab binder: -1; NR2E3 ag-1: 75*; Rev-erbA mod: 0; NR2E3 ag-2: 5; NR2E3 ag conf: 73*; VP16 counter: 54

Results for O=c1cc(-c2ccccc2Cl)oc2c([N+](=O)[O-])c(O)cc(O)c12 ?
PG9 Ab binder: -1; NR2E3 ag-1: 98*; Rev-erbA mod: -1; NR2E3 ag-2: 6; NR2E3 ag conf: 99*; VP16 counter: 91*

Results for CCN1C(=O)c2cccc3c(Cl)ccc1c23 ?
PG9 Ab binder: -2; NR2E3 ag-1: 8; Rev-erbA mod: 3; NR2E3 ag-2: 1

What do the screens show for `Cc1cc(C)c(C)c(S(=O)(=O)N2CCN(c3ncnc4ccccc34)CC2)c1C`?
PG9 Ab binder: 1; NR2E3 ag-1: 62; Rev-erbA mod: 0; NR2E3 ag-2: 1; NR2E3 ag conf: 89*; VP16 counter: 68

How did Cn1cccc1/C=N\NC(=O)Cc1ccc(Br)c2ccccc12 do in these assays?
PG9 Ab binder: 0; NR2E3 ag-1: 48; Rev-erbA mod: 4; NR2E3 ag-2: 3; NR2E3 ag conf: 28; VP16 counter: 54

What do the screens show for `COC(=O)[C@]12C[C@H](CC(=O)NCCC(C)C)C(=O)N(Cc3cccc4ccccc34)C1=C[C@H](C(C)(C)C)O[C@@H]2C`?
Rev-erbA mod: 5

Results for CC(C)OC(=O)C(=O)NNc1ccccc1 ?
PG9 Ab binder: -5; NR2E3 ag-1: 54; Rev-erbA mod: 1; NR2E3 ag-2: -2; NR2E3 ag conf: 29; VP16 counter: 0

How did COc1ccc(/C=C2\SC(=N)N(c3nccs3)C2=O)cc1OC do in these assays?
PG9 Ab binder: -4; NR2E3 ag-1: 74*; Rev-erbA mod: -6; NR2E3 ag-2: 2; NR2E3 ag conf: 24; VP16 counter: 25

How did CC(C)n1nnnc1C1(C)Cn2nccc2C(=O)N1Cc1cccc(C(F)(F)F)c1 (stereo unspecified) do in these assays?
Rev-erbA mod: 6

Results for Cc1cc(OCc2cc(C(=O)NC3CCC3)no2)cc(C)c1Cl ?
NR2E3 ag-1: 10; NR2E3 ag-2: -2

Results for COc1ccc(Br)cc1C(=O)Nc1ccc(C(=O)NCC(C)C)cc1 ?
PG9 Ab binder: 1; NR2E3 ag-1: -9; Rev-erbA mod: -2; NR2E3 ag-2: 3

How did O=C(NC1CCCC1)c1cc(COc2ccc3ncccc3c2)on1 do in these assays?
NR2E3 ag-1: 95*; NR2E3 ag-2: -2; NR2E3 ag conf: 95*; VP16 counter: 84*

Results for Nc1ccc2c(c1)C(=O)c1ccccc1-2 ?
PG9 Ab binder: -13; NR2E3 ag-1: -12; Rev-erbA mod: -2; NR2E3 ag-2: -11

Results for O=C(O)c1ccc(NC2=C/C(=N/S(=O)(=O)c3cccs3)c3ccccc3C2=O)cc1 ?
PG9 Ab binder: -16; NR2E3 ag-1: -2; Rev-erbA mod: -19

Results for Cc1ccc([C@@H]2CC=C(C(=O)O)[C@H](c3ccc(Br)cc3)N2S(=O)(=O)c2ccccc2C)cc1 ?
PG9 Ab binder: 0; NR2E3 ag-1: 64; Rev-erbA mod: -5; NR2E3 ag conf: 16; VP16 counter: 3
